Source: ChEMBL document CHEMBL1208769, “Anti-T. cruzi activities and QSAR studies of 3-arylquinoxaline-2-carbonitrile di-N-oxides” (Bioorg Med Chem Lett, 2010)

Legend:
[1] = Octanol-water partition coefficient of the compound; assay type: physicochemical
Trypanosoma cruzi [2] = assay: Antitrypanosomal activity against Trypanosoma cruzi Tulahuen 2 epimastigotes; assay type: functional, organism-based
Trypanosoma cruzi [3] = assay: Antitrypanosomal activity against Trypanosoma cruzi Tulahuen 2 epimastigotes assessed as inhibition of parasite growth at 25 uM relative to control; assay type: functional; conditions: read-out: GI
In short: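 Epimastigotes of T. cruzi Tulahuen 2 strain exposed to compound at 25 µM. Growth inhibition is given as percentage relative to untreated parasites. Values are means of three separate experiments, SD under 10%.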

| SMILES | logP [1] | IC50 (Trypanosoma cruzi [2]) | inhibition of growth at 25 µM (Trypanosoma cruzi [3]) |
| --- | --- | --- | --- |
| Cc1cc2c(cc1C)[n+]([O-])c(-c1ccc(Cl)cc1)c(C#N)[n+]2[O-] | 2.83 | 16.4 µM | 98.7% |
| COc1ccc(-c2c(C#N)[n+]([O-])c3cc(Cl)ccc3[n+]2[O-])cc1 | 2.09 | 14.3 µM | 110% |
| COc1ccc(-c2c(C#N)[n+]([O-])c3cc(F)ccc3[n+]2[O-])cc1 | 1.97 | 14.3 µM | 92.2% |
| N#Cc1c(N2CCN(c3cccc(C(F)(F)F)c3)CC2)[n+]([O-])c2ccc(Cl)cc2[n+]1[O-] | 2.99 | 6.7 µM | 94% |
| Cc1cc2c(cc1C)[n+]([O-])c(-c1cccs1)c(C#N)[n+]2[O-] | 1.87 | 16.7 µM | 84.8% |
| N#Cc1c(-c2cccs2)[n+]([O-])c2ccc(Cl)cc2[n+]1[O-] | 1.89 | 7.1 µM | 100% |
| COc1ccc2c(c1)[n+]([O-])c(C#N)c(-c1cccs1)[n+]2[O-] | 1.11 | 14.3 µM | 109% |
| Cc1ccc(-c2c(C#N)[n+]([O-])c3cc(F)c(F)cc3[n+]2[O-])cc1 | 2.87 | 14.6 µM | 86.2% |
| COc1ccc(-c2c(C#N)[n+]([O-])c3cc(C(F)(F)F)ccc3[n+]2[O-])cc1 | 2.45 | 10.7 µM | 114% |
| Cc1ccc(-c2c(C#N)[n+]([O-])c3ccccc3[n+]2[O-])cc1 | 2.09 | 23.7 µM | 104% |
| Cc1ccc(-c2c(C#N)[n+]([O-])c3cc(C)c(C)cc3[n+]2[O-])cc1 | 2.57 | 21.2 µM | 98.2% |
| Cc1ccc(-c2c(C#N)[n+]([O-])c3cc(C(F)(F)F)ccc3[n+]2[O-])cc1 | 2.95 | 12.3 µM | 114% |
| Cc1cc2c(cc1C)[n+]([O-])c(-c1ccc(F)cc1)c(C#N)[n+]2[O-] | 2.72 | 16.4 µM | 92.5% |
| N#Cc1c(-c2ccco2)[n+]([O-])c2ccccc2[n+]1[O-] | 0.582 | 25 µM | 46.3% |
| COc1ccc2c(c1)[n+]([O-])c(C#N)c(-c1ccc(OC(F)(F)F)cc1)[n+]2[O-] | 1.69 | 8.2 µM | 100% |
| N#Cc1c(-c2ccc(F)cc2)[n+]([O-])c2ccc(C(F)(F)F)cc2[n+]1[O-] | 3.1 | 14.9 µM | 100% |
| COc1ccc2c(c1)[n+]([O-])c(C#N)c(-c1ccccc1)[n+]2[O-] | 1.58 | 19.3 µM | 111% |
| N#Cc1c(-c2ccccc2)[n+]([O-])c2cc(F)c(F)cc2[n+]1[O-] | 2.62 | 15.3 µM | 81.1% |
| Cc1ccc(-c2c(C#N)[n+]([O-])c3cc(F)ccc3[n+]2[O-])cc1 | 2.48 | 17.4 µM | 87.3% |
| N#Cc1c(-c2cccs2)[n+]([O-])c2ccc(F)cc2[n+]1[O-] | 1.75 | 13 µM | 100% |
| N#Cc1c(-c2ccco2)[n+]([O-])c2ccc(C(F)(F)F)cc2[n+]1[O-] | 1.5 | 12.5 µM | 100% |
| N#Cc1c(-c2cccs2)[n+]([O-])c2cc(F)c(F)cc2[n+]1[O-] | 2.15 | 10.4 µM | 82.9% |
| N#Cc1c(-c2ccc(F)cc2)[n+]([O-])c2ccc(F)cc2[n+]1[O-] | 2.62 | 14.4 µM | 63.8% |
| COc1ccc(-c2c(C#N)[n+]([O-])c3cc(Cl)c(Cl)cc3[n+]2[O-])cc1 | 2.33 | 29 µM | 42.7% |
| N#Cc1c(-c2ccccc2)[n+]([O-])c2ccccc2[n+]1[O-] | 1.84 | 66.6 µM | 36.9% |

| SMILES | logP [1] | IC50 (Trypanosoma cruzi [2]) | inhibition of growth at 25 µM (Trypanosoma cruzi [3]) |
| --- | --- | --- | --- |
| COc1ccccc1N1CCN(c2c(C#N)[n+]([O-])c3cc(Cl)ccc3[n+]2[O-])CC1 | 1.91 | 6.5 µM | 100% |
| Cc1ccc2c(c1)[n+]([O-])c(C#N)c(-c1ccc(OC(F)(F)F)cc1)[n+]2[O-] | 2.18 | 10.7 µM | 75.1% |
| N#Cc1c(-c2ccc(OC(F)(F)F)cc2)[n+]([O-])c2cc(Cl)c(Cl)cc2[n+]1[O-] | 2.68 | 7.2 µM | 82% |
| N#Cc1c(-c2cccs2)[n+]([O-])c2ccccc2[n+]1[O-] | 1.35 | 12.7 µM | 100% |
| CC1CS(=O)(=O)CCN1/N=C/c1ccc([N+](=O)[O-])o1 (stereo unspecified) [NIFURTIMOX] | -0.746 | – | 100% |
| N#Cc1c(-c2ccco2)[n+]([O-])c2cc(Cl)c(Cl)cc2[n+]1[O-] | 1.64 | 13.1 µM | 67% |
| Cc1ccc2c(c1)[n+]([O-])c(C#N)c(-c1cccs1)[n+]2[O-] | 1.62 | 14.8 µM | 74.3% |
| Cc1ccc2c(c1)[n+]([O-])c(C#N)c(-c1ccco1)[n+]2[O-] | 0.845 | 18.1 µM | 68.5% |
| N#Cc1c(-c2ccc(F)cc2)[n+]([O-])c2cc(Cl)c(Cl)cc2[n+]1[O-] | 2.98 | 11.3 µM | 85.3% |
| Cc1ccc(-c2c(C#N)[n+]([O-])c3cc(Cl)ccc3[n+]2[O-])cc1 | 2.6 | 17.4 µM | 104% |
| Cc1ccc(-c2c(C#N)[n+]([O-])c3cc(Cl)c(Cl)cc3[n+]2[O-])cc1 | 3.1 | 14.6 µM | 95.6% |
| N#Cc1c(-c2ccc(Cl)cc2)[n+]([O-])c2cc(F)c(F)cc2[n+]1[O-] | 2.87 | 11.3 µM | 80.9% |
| N#Cc1c(-c2ccc(F)cc2)[n+]([O-])c2ccc(Cl)cc2[n+]1[O-] | 2.74 | 13.2 µM | 92.7% |
| N#Cc1c(-c2ccc(Cl)cc2)[n+]([O-])c2ccc(F)cc2[n+]1[O-] | 2.74 | 13.4 µM | 85.4% |
| N#Cc1c(-c2ccc(Cl)cc2)[n+]([O-])c2ccc(C(F)(F)F)cc2[n+]1[O-] | 3.22 | 9.2 µM | 100% |
| Cc1ccc2c(c1)[n+]([O-])c(C#N)c(-c1ccccc1)[n+]2[O-] | 2.09 | 23.7 µM | 88.1% |
| Cc1ccc2c(c1)[n+]([O-])c(C#N)c(-c1ccc(F)cc1)[n+]2[O-] | 2.48 | 17.4 µM | 83.8% |
| N#Cc1c(-c2ccc(OC(F)(F)F)cc2)[n+]([O-])c2cc(F)c(F)cc2[n+]1[O-] | 2.45 | 9.9 µM | 74.4% |
| COc1ccc(-c2c(C#N)[n+]([O-])c3cc(C)c(C)cc3[n+]2[O-])cc1 | 2.06 | 18.3 µM | 100% |
| N#Cc1c(-c2ccc(OC(F)(F)F)cc2)[n+]([O-])c2ccccc2[n+]1[O-] | 1.94 | 14.5 µM | 100% |
| Cc1cc2c(cc1C)[n+]([O-])c(-c1ccc(OC(F)(F)F)cc1)c(C#N)[n+]2[O-] | 2.41 | 10.6 µM | 79.8% |
| N#Cc1c(-c2ccc(F)cc2)[n+]([O-])c2ccccc2[n+]1[O-] | 2.23 | 15.2 µM | 82.8% |
| COc1ccc2c(c1)[n+]([O-])c(C#N)c(-c1ccc(F)cc1)[n+]2[O-] | 1.97 | 14.6 µM | 84.2% |
| N#Cc1c(-c2ccc(OC(F)(F)F)cc2)[n+]([O-])c2ccc(C(F)(F)F)cc2[n+]1[O-] | 2.79 | 9.2 µM | 100% |
